For data set [1], the target named is T1, ASCT-2 transporter (Homo sapiens, UniProt Q15758).
T1 sequence (Q15758 1-541): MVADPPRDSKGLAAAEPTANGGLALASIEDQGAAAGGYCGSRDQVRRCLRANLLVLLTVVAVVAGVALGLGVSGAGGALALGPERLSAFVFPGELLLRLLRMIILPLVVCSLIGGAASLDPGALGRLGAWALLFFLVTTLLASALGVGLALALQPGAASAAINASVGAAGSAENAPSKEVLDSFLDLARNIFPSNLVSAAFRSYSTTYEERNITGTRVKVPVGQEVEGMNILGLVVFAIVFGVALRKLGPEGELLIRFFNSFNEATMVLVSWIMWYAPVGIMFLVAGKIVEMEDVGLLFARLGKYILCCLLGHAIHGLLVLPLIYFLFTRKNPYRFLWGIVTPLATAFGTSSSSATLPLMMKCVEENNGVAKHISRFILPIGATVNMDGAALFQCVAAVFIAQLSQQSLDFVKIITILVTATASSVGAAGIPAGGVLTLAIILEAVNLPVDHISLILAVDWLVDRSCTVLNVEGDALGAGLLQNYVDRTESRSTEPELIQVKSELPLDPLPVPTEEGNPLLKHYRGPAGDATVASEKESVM
The experiment in a line: [3H]glutamine uptake concentration dependency. In kind it is cell-based. The settings on record: for affinity towards the ASCT-2 transporter (in words): human PC-3 cell line. An outline of the steps: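 Human PC-3 cells kept in RPMI with 10% FCS, 1% L-glutamine and pen/strep, plated the prior day at 175,000 cells/mL. Washed twice in HEPES+ (pH 7.4), then 5 min at 37 °C with [3H]-L-glutamine (111 kBq/mL) over a 10–1200 μM glutamine stock series, ± unlabelled test compound. Ice-cold PBS+BSA stop, NaOH lysis, scintillation counting, BCA normalisation. Non-linear Michaelis-Menten fits; Ki from Km and Km,app at inhibitor concentration.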

Data set [2] concerns the target T2, ASCT-2 transporter (Rattus norvegicus, UniProt D3ZJ25).
T2 sequence (D3ZJ25 1-555): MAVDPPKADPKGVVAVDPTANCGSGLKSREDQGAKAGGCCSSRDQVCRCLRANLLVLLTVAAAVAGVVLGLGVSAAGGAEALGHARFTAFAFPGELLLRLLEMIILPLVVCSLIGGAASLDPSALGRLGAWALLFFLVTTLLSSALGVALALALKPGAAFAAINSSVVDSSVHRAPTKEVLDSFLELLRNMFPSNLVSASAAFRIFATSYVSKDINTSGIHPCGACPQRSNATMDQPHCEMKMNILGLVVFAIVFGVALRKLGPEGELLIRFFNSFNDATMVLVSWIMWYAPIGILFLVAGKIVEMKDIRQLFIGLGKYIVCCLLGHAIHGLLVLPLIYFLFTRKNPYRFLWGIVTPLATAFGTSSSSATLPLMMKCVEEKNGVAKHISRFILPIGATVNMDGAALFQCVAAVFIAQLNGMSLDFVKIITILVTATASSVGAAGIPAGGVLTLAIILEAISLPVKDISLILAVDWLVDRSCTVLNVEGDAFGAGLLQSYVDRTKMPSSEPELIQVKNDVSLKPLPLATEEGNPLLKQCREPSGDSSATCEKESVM
Kind of data set: [3H]glutamine uptake concentration dependency. The settings on record: for affinity towards the ASCT-2 transporter (in words): rat F98 cell line. In kind it is cell-based. Put shortly:
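Rat F98 cells grown in DMEM with 10% FCS, 1% L-glutamine and pen/strep, seeded the day before at 125,000 cells/mL. After two HEPES+ washes (pH 7.4), cells took up [3H]-L-glutamine (111 kBq/mL) for 5 min at 37 °C. Glutamine stocks spanned 10–1200 μM, ± non-radioactive test compound. Stopped on ice, NaOH lysis, scintillation counting, BCA protein correction. Ki from Michaelis-Menten Km versus Km,app.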

The target of data set [3] is T3, ASCT-2 (Homo sapiens, UniProt Q15758).
T3 sequence (Q15758 1-541): T1 sequence (Q15758 1-541)
The experiment in a line: Inhibition of [3H]-L-glutamine uptake in PC-3 cells. The settings on record: 5 min, 37 °C, n=3. The data set is classed as cell-based. An outline of the steps: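 PC-3 cells grown in RPMI with 10% FCS, 1% L-glutamine and pen/strep at 37 °C, 5% CO2, seeded at 175,000 cells/mL the day before. Washed twice in HEPES+ buffer (pH 7.4, 100 mM NaCl, 1 g/L BSA), then given [3H]-L-glutamine (111 kBq/mL) with unlabelled glutamine ± test compound. Stopped on ice with cold PBS+BSA, NaOH-lysed, scintillation-counted, BCA protein-corrected.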

In data set [4] the test system is ASCT-2 expressing wild-type HEK-293 cells. The experiment in a line: Inhibition of [3H]glutamine uptake in wild-type HEK-293 cell line. The data set is classed as cell-based. The settings on record: 50 μM glutamine; 5 min, 37 °C; n=3. Put shortly:
(§1)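 Wild-type or CRISPR-Cas9 SLC1A5-knockout HEK-293 cells grown in DMEM (10% FCS, 1% L-glutamine), seeded at 175,000 cells/mL on poly-D-lysine-coated wells the day before. Washed in HEPES+ (pH 7.4), then given 50 μM [3H]-L-glutamine/glutamine ± test compound. Stopped with ice-cold PBS+BSA, washed, lysed in 0.1 M NaOH, scintillation-counted, BCA protein-normalized. Knockout checked by flow cytometry.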

The subject of data set [5] is SLC1A5 knock-out HEK-293 cell line. The experiment in a line: Inhibition of [3H]glutamine uptake in ASCT-2 knock-out HEK-293 cell line. The data set is classed as cell-based. The settings on record: 50 μM glutamine; 5 min, 37 °C; n=3. Put shortly: as §1
Data set [6] can be described thus: LogD7.4 determination. The data set is classed as physicochemical. The settings on record: n=3. Put shortly:
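1 MBq radiolabelled test compound added to PBS/n-octanol (1:1, V:V), vortexed and spun 10 min at 1100 g. Aliquots of each layer counted in a NaI(Tl) scintillation counter. LogD7.4 taken as log of octanol/PBS count ratio; n=3.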

Data set [7] in a line: In vitro stability in formulation. The data set is classed as physicochemical. The settings on record: 37 °C; analytical HPLC; no degradation products found. Put shortly: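 Radiolabelled test compound held in its formulation at 37 °C for 30, 70, 120 and 180 min after radiosynthesis. Formulation was HPLC eluate (ethanol/10 mM ammonium acetate), diluted with PBS for the biphenyl analogue. At each point 7 MBq was run on analytical C18 HPLC with radio and UV (205 nm) detection at 1.0 mL/min. Runs were isocratic, ethanol/10 mM ammonium acetate 10:90 or 30:70.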

The test system of data set [8] is PC-3 xenograft. Kind of data set: Dynamic microPET in PC-3 xenograft model. In kind it is in vivo, mice. An outline of the steps: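 Male Swiss nu/nu mice (n=5) received 5 × 10^6 PC-3 cells with Matrigel in the right flank at 8 weeks and the left flank a week later; scanned seven weeks post-inoculation. Fasted ≥6 h, isoflurane anaesthesia, 18.5 MBq i.v. via tail vein. 1-h dynamic PET (1-min frames to 25 min, then 5-min), then CT. Manual tumor and leg-muscle ROIs; SUV decay- and syringe-corrected.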

The nature of data set [9]: Biodistribution study in PC-3 inoculated mice. The data set is classed as in vivo. Put shortly: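 PC-3 flank xenografts in male Swiss nu/nu mice, prepared as for imaging. Seven weeks post-inoculation, 5.0 MBq radiotracer given i.v. via lateral tail vein. Mice killed by cervical dislocation at 20 and 60 min p.i. (n=3 each). Blood drawn by cardiac puncture; organs dissected, rinsed with water, weighed and counted. Results as %ID/g ± SD.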

For data set [10] the following is noted: reported for glutamine; cited from earlier work.
The mark [11] stands for this setting: Swiss nu/nu male mice, PC-3, i.v., 20 min, n=3.
[12] abbreviates: Swiss nu/nu male mice, PC-3, i.v., 60 min, n=3.

“And” between values parts separate entries of the source, which are not always exact repeats. Identical values can stand only once.

We go through four molecules from paper PMC7814958 (Nuclear medicine and biology, 2020).

The term Ki denotes a measure of affinity in units of concentration, obtained from inhibition or displacement. Low readings indicate higher affinity, high ones lower affinity.

As to `N[C@@H](CCC(=O)Nc1ccc(-c2ccc(F)cc2)cc1)C(=O)O` [FBPG, N5-(4’-fluoro-[1,1’-biphenyl]-4-yl)glutamine], in data set [1], affinity was put at a Ki of 604 µM and the “affinity towards the ASCT-2 transporter (in words)” value is “low affinity”. In data set [2], the Ki is 1420 µM and the “affinity towards the ASCT-2 transporter (in words)” value is reported as “low affinity”. In addition, the “relative uptake of [3H]-L-glutamine in presence of inhibitor compared to basal uptake” value in [3] is 92 ± 1%. The “relative uptake of [3H]glutamine in presence of inhibitor compared to basal uptake, Wild-type HEK-293” value in [4] was 95 ± 6%. Further, the “relative uptake of [3H]glutamine in presence of inhibitor compared to basal uptake, ASCT-2 KO HEK-293” value in data set [5] is on record as 58 ± 9%.
`N[C@@H](CCC(=O)Nc1ccc(F)cc1)C(=O)O` [FPG, N5-(4-fluorophenyl)glutamine]: in [1], the Ki came to 234 µM and the “affinity towards the ASCT-2 transporter (in words)” value is reported as “moderate affinity”. Further, in data set [2], the inhibition constant (Ki) was 850 µM and the “affinity towards the ASCT-2 transporter (in words)” value was “low affinity”. In addition, in [3], the “relative uptake of [3H]-L-glutamine in presence of inhibitor compared to basal uptake” value is 94 ± 9%. Moreover, the “relative uptake of [3H]glutamine in presence of inhibitor compared to basal uptake, Wild-type HEK-293” value in data set [4] is listed as 96 ± 7%. Besides, the “relative uptake of [3H]glutamine in presence of inhibitor compared to basal uptake, ASCT-2 KO HEK-293” value in [5] was found to be 60 ± 7%.
In the case of `N[C@@H](CCC(=O)Nc1ccc(-c2ccc([18F])cc2)cc1)C(=O)O` [[^18F]FBPG, [^18F]fluorobiphenylglutamine], in data set [6], the “logD7.4 (octanol/PBS ratio at pH 7.4)” value was 1.11 ± 0.01 and 1.11. In addition, in data set [7], the stability in formulation result is “at least 3 hours”. Besides, in [8] (PC-3 xenograft mice, 18.5 MBq i.v., leg muscle as reference), the “T/Mmean (mean tumor-to-muscle ratio)” value amounted to 1.20 ± 0.15. Also, the “SUVmean (mean standardized uptake value)” value in [8] (PC-3 xenograft mice, 18.5 MBq i.v., tumor ROI) is on record as 0.17 ± 0.04. For the same molecule, in data set [8] (mice bearing PC-3 xenografts), the “tumor uptake on PET (in words)” value is on record as “very low uptake”. Moreover, in data set [9] (PC-3 inoculated mice), the “bone uptake as indication of defluorination (in words)” value was “No enhanced uptake in the bone”. For the same molecule, in [9] (setting [11]), the “Bladder uptake %ID/g 20 min post-injection” value was found to be 1.33 ± 0.77 %ID/g, the “Blood uptake %ID/g 20 min post-injection” value was found to be 5.49 ± 0.74 %ID/g, the “Bone uptake %ID/g 20 min post-injection” value came to 0.95 ± 0.20 %ID/g and the “Brain uptake %ID/g 20 min post-injection” value is 0.67 ± 0.13 %ID/g. For the same molecule, in [9] (setting [11]), the “Fat uptake %ID/g 20 min post-injection” value was 0.92 ± 0.26 %ID/g, the “Heart uptake %ID/g 20 min post-injection” value turned out to be 2.03 ± 0.47 %ID/g, the “Kidney uptake %ID/g 20 min post-injection” value is on record as 11.52 ± 3.91 %ID/g and the “Large intestine uptake %ID/g 20 min post-injection” value is given as 0.39 ± 0.14 %ID/g. Besides, in [9] (setting [11]), the “Liver uptake %ID/g 20 min post-injection” value is 7.43 ± 1.80 %ID/g, the “Lung uptake %ID/g 20 min post-injection” value amounted to 5.03 ± 1.14 %ID/g, the “Muscle uptake %ID/g 20 min post-injection” value was found to be 0.45 ± 0.09 %ID/g and the “Prostate uptake %ID/g 20 min post-injection” value is listed as 2.13 ± 1.90 %ID/g. In addition, in data set [9] (setting [11]), the “Skin uptake %ID/g 20 min post-injection” value stood at 0.79 ± 0.10 %ID/g, the “Small intestine uptake %ID/g 20 min post-injection” value came out at 5.77 ± 5.82 %ID/g, the “Spleen uptake %ID/g 20 min post-injection” value is recorded as 3.11 ± 0.28 %ID/g and the “Stomach uptake %ID/g 20 min post-injection” value was 2.89 ± 1.72 %ID/g. Also, in [9] (setting [11]), the “Tumor uptake %ID/g 20 min post-injection” value is on record as 0.46 ± 0.09 %ID/g. Also, in data set [9] (setting [12]), the “Bladder uptake %ID/g 60 min post-injection” value is recorded as 2.54 ± 1.47 %ID/g, the “Blood uptake %ID/g 60 min post-injection” value is listed as 4.24 ± 0.85 %ID/g, the “Bone uptake %ID/g 60 min post-injection” value stood at 0.67 ± 0.14 %ID/g and the “Brain uptake %ID/g 60 min post-injection” value is 0.38 ± 0.03 %ID/g. Besides, in [9] (setting [12]), the “Fat uptake %ID/g 60 min post-injection” value is given as 1.21 ± 1.05 %ID/g, the “Heart uptake %ID/g 60 min post-injection” value is reported as 1.50 ± 0.52 %ID/g, the “Kidney uptake %ID/g 60 min post-injection” value is given as 14.46 ± 1.71 %ID/g and the “Large intestine uptake %ID/g 60 min post-injection” value was determined as 0.53 ± 0.07 %ID/g. Further, in data set [9] (setting [12]), the “Liver uptake %ID/g 60 min post-injection” value is listed as 4.44 ± 0.83 %ID/g, the “Lung uptake %ID/g 60 min post-injection” value came to 3.75 ± 0.43 %ID/g, the “Muscle uptake %ID/g 60 min post-injection” value came out at 0.48 ± 0.28 %ID/g and the “Prostate uptake %ID/g 60 min post-injection” value worked out at 2.60 ± 1.12 %ID/g. In data set [9] (setting [12]), the “Skin uptake %ID/g 60 min post-injection” value was found to be 0.57 ± 0.10 %ID/g, the “Small intestine uptake %ID/g 60 min post-injection” value was 19.10 ± 4.83 %ID/g, the “Spleen uptake %ID/g 60 min post-injection” value is reported as 2.07 ± 0.26 %ID/g and the “Stomach uptake %ID/g 60 min post-injection” value came to 0.85 ± 0.01 %ID/g. The “Tumor uptake %ID/g 60 min post-injection” value in data set [9] (setting [12]) was 0.42 ± 0.09 %ID/g.
For `NC(=O)CC[C@H](N)C(=O)O` [glutamine], the logD7.4 in [10] is given as −3.64.
